PAFAH2 FP inh: PAFAH2 enzyme inhibitors, primary screen, biochemical, fluorescence polarization, human; inhibition, % at 3.39 µM; AID 492956, 2010; 340,000 compounds, 0.99% hits; recombinant PAFAH2, FP-rhodamine activity probe;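 active = inhibition above the mean over all tested compounds plus 3 SD, cut at about 30% in these data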;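 also: inhibitors block probe labeling of enzyme so polarization drops; 0% = enzyme with DMSO and 100% = wells lacking PAFAH2 protein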
HTRA1 inh: HTRA1 serine protease inhibitors, primary screen, biochemical, fluorescence polarization, HTS. Q92743. recombinant HTRA1, FP-rhodamine activity-based probe. inhibition, % at 5.96 µM. 340,000 compounds, 0.5% hits; in the data active = inhibition above about 36%;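 also: 0% = enzyme with DMSO and 100% = wells lacking enzyme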
ABHD4 inh: ABHD4 inhibitors, primary screen, biochemical, fluorescence polarization, mouse | (Lyso)-N-acylphosphatidylethanolamine lipase (Mus musculus), Q8VD66 | AID 720543, 2013 | purified mABHD4, FP-Rh probe fluorescence polarization | inhibition, % at 8.92 µM | 370,000 compounds, 0.54% hits;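 active = inhibition exceeding the mean over every tested compound plus 3 SD, cut at about 30% in these data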;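 also: 0% = plate median of compound wells and 100% = S159A mutant with DMSO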
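Material: mouse ABHD4 enzyme, wild type; Benchmarks: S159A mutant high control, sample median low control; Buffer or medium: HEPES pH 7.0, NaCl, Pluronic buffer; Signal: fluorescence polarization; Read-out: percent inhibition of probe binding, normalized to plate controls; Timing: pre-incubation 45 min, probe exposure 60 min, at 25 °C; Dosing: 8.92 µM, single dose.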
PAFAH1B3 FP inh: PAFAH1B3 enzyme inhibitors, primary screen, biochemical, fluorescence polarization, human. 340,000 compounds, 0.28% hits. inhibition, % at 3.39 µM. Platelet-activating factor acetylhydrolase IB subunit alpha1 (Homo sapiens), Q15102. recombinant PAFAH1B3, FP-rhodamine probe;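 active = inhibition above the screen-wide average of all tested compounds plus 3 SD, cut at about 25% in these data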;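 also: 0% = enzyme with DMSO only and 100% = wells lacking PAFAH1B3 protein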
pPAFAH inh: pPAFAH enzyme inhibitors, primary screen, biochemical, fluorescence polarization, human; Platelet-activating factor acetylhydrolase (Homo sapiens), Q13093; recombinant pPAFAH, FP-rhodamine probe fluorescence polarization; inhibition, % at 3.39 µM; 330,000 compounds, 1.5% hits;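 active = inhibition above the mean inhibition across the screen plus 3 SD, cut at about 25% in these data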;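 also: inhibitors block binding of the rhodamine activity-based probe so polarization drops; 0% = enzyme with DMSO and 100% = wells lacking pPAFAH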
Target sequence (Q13093 whole entry, looked up): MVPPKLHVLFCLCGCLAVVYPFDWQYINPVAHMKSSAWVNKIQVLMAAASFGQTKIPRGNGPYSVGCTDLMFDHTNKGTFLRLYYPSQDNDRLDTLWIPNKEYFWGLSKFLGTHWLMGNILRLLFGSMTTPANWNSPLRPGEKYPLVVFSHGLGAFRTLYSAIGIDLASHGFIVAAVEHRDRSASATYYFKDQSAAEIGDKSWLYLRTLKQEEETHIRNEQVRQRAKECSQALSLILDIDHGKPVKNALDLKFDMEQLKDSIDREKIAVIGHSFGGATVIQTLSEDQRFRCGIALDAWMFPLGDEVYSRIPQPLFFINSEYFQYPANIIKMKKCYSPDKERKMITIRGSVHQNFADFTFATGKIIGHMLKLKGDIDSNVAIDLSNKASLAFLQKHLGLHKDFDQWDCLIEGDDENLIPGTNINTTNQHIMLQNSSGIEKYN
PAFAH1B2 inh: PAFAH1B2 enzyme inhibitors, primary screen, biochemical, fluorescence polarization, human; Platelet-activating factor acetylhydrolase IB subunit alpha2 (Homo sapiens), P68402; recombinant PAFAH1B2, FP-rhodamine activity probe; inhibition, % at 3.39 µM; 340,000 compounds, 1.2% hits; AID 492953, 2010;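 active = inhibition above the mean of all tested compounds plus 3 SD, cut at about 24% in these data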;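 also: 0% = enzyme with DMSO and 100% = wells lacking PAFAH1B2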
Target sequence (P68402 whole entry, looked up): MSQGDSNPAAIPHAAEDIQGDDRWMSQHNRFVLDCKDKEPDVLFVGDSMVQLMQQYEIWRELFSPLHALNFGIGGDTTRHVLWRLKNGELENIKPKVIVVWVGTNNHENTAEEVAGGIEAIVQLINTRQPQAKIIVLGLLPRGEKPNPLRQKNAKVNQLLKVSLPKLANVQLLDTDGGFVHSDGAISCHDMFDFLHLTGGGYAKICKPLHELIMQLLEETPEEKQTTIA
pPAFAH FP conf: pPAFAH (PLA2G7) enzyme inhibitors, confirmation, biochemical, fluorescence polarization, human; shares compounds with pPAFAH inh; recombinant pPAFAH, FP-Rh probe fluorescence polarization; inhibition, % at 3.39 µM; 2,300 compounds, 72% hits; AID 463230, 2010;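 active = mean inhibition of the triplicate above the hit cutoff set for the earlier primary screen, cut at about 25% in these data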;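 also: 0% = enzyme with DMSO and 100% = wells lacking pPAFAH enzyme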
Active calls of the source: *; . = not tested or not shown. A selection: hits, their analogues and other compounds. The true share with any hit is near 2.8%.

SMILES	PAFAH2 FP inh	HTRA1 inh	ABHD4 inh	PAFAH1B3 FP inh	pPAFAH inh	PAFAH1B2 inh	pPAFAH FP conf
CC(=N)c1c(O)c2ccccc2oc1=O	1.6	5.2	5.9	3.2	63.1*	5.0	1.3
COC(=O)c1c(C(=O)OC)c(C)n(Cc2ccco2)c1C	-0.2	-6.3	1.1	-8.1	-2.7	-0.5	.
Cc1nc2ccc(C(=O)OCc3nnc(-c4ccc(Br)cc4)o3)cc2nc1C	12.9	0.0	6.7	-1.2	-0.1	7.6	.
O=C(COC(=O)c1ccccc1O)Nc1ccc2ccccc2c1	1.7	-2.2	2.2	7.7	-6.6	0.1	.
CC(C)=CCC/C(C)=C/CNC(=O)C[C@H]1C[C@H](C(=O)N(C(C)C)C(C)C)[C@@]2(C)c3[nH]c4cc(CCC(=O)N(C)C)ccc4c3CCN2C1=O	-1.7	-10.2	0.6	3.9	67.9*	3.5	58.7*
COc1ccccc1-c1n[nH]c(=S)n1N	2.5	3.1	-3.1	7.5	-4.2	3.1	.
O=C(O)CSc1cc(C(=O)c2ccccc2O)cn2c(=O)c3c(-c4ccccc4)csc3nc12	-13.5	-79.3	-18.5	8.3	64.5*	-4.7	72.2*
Cc1ccc(NS(=O)(=O)c2ccc3[nH]c(=O)oc3c2)c(C)c1	1.4	-1.7	-1.0	-2.2	74.6*	6.7	70.5*
CCOc1ccc(-n2c(SCC(=O)Nc3ccc(S(=O)(=O)Nc4nccs4)cc3)nnc2-c2ccccc2)cc1	.	.	-54.2	.	.	.	.
O=c1/c(=C/c2ccccn2)sc2nc3ccccc3n12	4.8	-4.5	7.1	7.7	3.8	3.6	.
O=C(CN1C(=O)/C(=C/c2ccco2)SC1=S)NC1CCS(=O)(=O)C1 (stereo not drawn)	19.6	10.6	26.0	16.0	38.4*	3.5	1.0
NC(=O)c1ccc(NC(=O)COC(=O)CCC2CCCCC2)cc1	-2.0	-7.2	-16.3	-0.5	2.8	7.8	.
COc1ccc(Nc2nnc(SC(C(=O)Nc3ccc(OC)c(Cl)c3)c3ccccc3)s2)cc1 (stereo not drawn)	12.9	-40.3	-10.8	-17.1	34.5*	4.2	16.7
CCOC(=O)c1cccc(S(=O)(=O)N2CCOCC2)c1	-3.5	3.2	-0.5	7.4	-1.2	1.2	.
CCOc1ccc(C2Nc3cccc4cccc(c34)N2)cc1OC	9.1	-1.5	4.4	9.1	-2.2	-1.2	.
CCCC1CCC2(CC1)CCC2OC(=O)Nc1ccccc1OC (stereo not drawn)	.	.	4.5	.	.	.	.
N#Cc1c(SCC(=O)Nc2nccs2)sc2c(O)cc(=O)[nH]c12	32.2*	-7.5	-23.4	21.8	37.4*	16.7	9.8
CC(C)(C)c1ccc(S(=O)(=O)N2CCCC(C(=O)NCCN3CCC(Cc4ccccc4)CC3)C2)cc1 (stereo not drawn)	.	.	12.7	.	.	.	.
CCOc1ccc(NS(=O)(=O)c2ccc3[nH]c(=O)oc3c2)cc1	5.3	-1.5	-0.9	5.3	54.6*	2.7	52.2*
CCc1cc(=O)oc2cc(C)c(CN3CCCC(C)C3)c(O)c12 (stereo not drawn)	8.3	1.6	17.2	5.9	51.6*	-2.6	12.9
O=C1CC(c2ccccc2)CN1C(=O)c1cccnc1 (stereo not drawn)	-2.1	0.4	2.2	0.1	1.5	2.6	.
CCCCc1ccc(NC(=O)CSCc2cc(=O)[nH][nH]2)cc1	-4.2	12.7	9.8	-1.1	36.3*	8.6	16.0
O=C(C1CCCN1S(=O)(=O)c1ccc(Cl)s1)N1CCN(c2ccccc2)CC1 (stereo not drawn)	.	.	-1.4	.	.	.	.
Cc1cccc(S(=O)(=O)Nc2ccc(-c3cn4ccccc4n3)cc2)c1	11.8	-13.0	-1.0	2.1	34.6*	1.9	21.6
CN(C)c1ccc(C(=O)OCC(=O)NCCC2=CCCCC2)cc1	79.6*	4.0	-2.9	-1.4	37.7*	0.7	24.2
SMILES	PAFAH2 FP inh	HTRA1 inh	ABHD4 inh	PAFAH1B3 FP inh	pPAFAH inh	PAFAH1B2 inh	pPAFAH FP conf
CCN(CC)C(=O)Oc1ccc(Cl)c2cccnc12	-1.3	-17.7	2.2	4.3	0.2	2.0	.
COc1cccc(NC(=O)Nc2cc(C(=O)NC(C)C)ccc2N2CC3CC(C2)c2cccc(=O)n2C3)c1 (stereo not drawn)	20.9	2.3	-2.7	3.0	73.7*	3.9	75.5*
CC(C)(C)c1ccc(S(=O)(=O)N2CCC(C(=O)NCc3cccs3)CC2)cc1	.	.	-3.8	.	.	.	.
N=C1SC(c2ccccc2)C(=O)N1c1ncc(Cc2ccccc2)s1 (stereo not drawn)	28.1	-6.4	-2.6	3.2	39.0*	34.3*	44.2*
CCCCNC(=O)C[C@@H]1C(=O)N(Cc2ccc(OC)cc2)C2=CCN(C(=O)OC(C)(C)C)C[C@]21C(=O)OCC	.	.	6.4	.	.	.	.
CCOC(=O)Cn1c(=O)oc2cc(S(=O)(=O)Nc3ccc(N(CC)CC)cc3C)ccc21	2.0	-0.3	8.4	-2.4	54.6*	5.2	52.8*
COc1ccc(Oc2c(Cl)cnn(CC(=O)C(c3ccccc3)c3ccccc3)c2=O)cc1	.	.	-3.1	.	.	.	.
O=C(O)c1cccc(N2C(=O)c3cc([N+](=O)[O-])cc4cc([N+](=O)[O-])cc(c34)C2=O)c1	20.0	21.8	26.2	33.9*	44.7*	9.7	20.6
CCCCCCCCN1[C@@H](CC(=O)OCC)c2ccc(C(F)(F)F)cc2S1(=O)=O	-4.9	-12.7	-0.4	7.8	-0.9	0.6	.
CCOC(=O)CC1=C(C(=O)OCC)C(c2ccc(C)o2)C(C#N)=C(N)O1 (stereo not drawn)	0.3	1.9	11.3	3.9	-1.8	-1.2	.
COCc1cc(=O)n2[nH]c(-c3ccsc3-n3c(C)ccc3C)cc2n1	54.4*	35.2	14.7	15.6	46.4*	8.0	18.5
O=C(Nc1cccc(C(F)(F)F)c1)c1ccc2nc(-c3ccco3)c(-c3ccco3)nc2c1	30.8*	67.1*	8.6	29.5*	69.7*	14.5	76.7*
Cc1cc(=O)[nH]c(N/N=C/C2=C(N3CCOCC3)C(=C\c3ccc(Cl)cc3)/CC2)n1	7.7	32.3	18.3	6.9	53.9*	-1.2	46.5*
CCCCOC(=O)Nc1nnc(COc2ccccc2)s1	-5.3	-7.0	-5.5	-6.2	4.5	7.1	.
Clc1ccc(-n2c(SCc3cccc4ccccc34)nnc2-c2ccccn2)cc1	.	.	-6.8	.	.	.	.

Screens from PubChem.
